From PubChem
Rows were chosen to be rich in hits. Some 3.5% of all compounds tested hit in one or more screens of this group.
MrgX1 allo act: human MrgX1 positive allosteric modulation, primary screen; AID 588675; B-score at 10 µM; MrgX1-HEK293, Fluo-4 calcium flux, FDSS; stronger effect = higher value; Q96LB2; hit rate 0.63% among 310,000;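 active means plate-corrected calcium response at least 3 library SD above typical, normal starting fluorescence, not activating the receptor alone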;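 further: compound read alongside a low EC10 to EC30 dose of BAM8-22 agonist; peak minus trough fluorescence over baseline measured at the second addition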
Target sequence (Q96LB2 whole entry, looked up): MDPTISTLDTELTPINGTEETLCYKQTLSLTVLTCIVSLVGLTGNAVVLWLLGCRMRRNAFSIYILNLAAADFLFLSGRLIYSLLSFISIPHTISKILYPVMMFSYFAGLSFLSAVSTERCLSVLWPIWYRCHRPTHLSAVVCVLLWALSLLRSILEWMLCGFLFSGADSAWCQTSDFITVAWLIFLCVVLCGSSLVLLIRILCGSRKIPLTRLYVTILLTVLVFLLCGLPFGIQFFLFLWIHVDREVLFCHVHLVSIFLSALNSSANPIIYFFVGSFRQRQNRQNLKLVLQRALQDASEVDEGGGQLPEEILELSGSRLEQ
MrgX1 agonist: agonists of human MrgX1 receptor | hit rate 0.44% among 310,000 | B-score at 10 µM | Q96LB2 | MrgX1-HEK293 cells, Fluo-4 calcium fluorescence, agonist mode; stronger effect = higher value;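 active means calcium response B-score plate-corrected fluorescence ratio at least 3 library SD, with starting fluorescence B-score inside 5 SD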
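Material: HEK293 cells stably expressing human MrgX1 receptor | Quantity: 15,000 cells per well | Times: Cells plated overnight, dye loaded 0.5 h 37 °C, 0.5 h room temperature | Measured by: Kinetic Fluo-4 NW fluorescence of intracellular calcium | Control set: Positive and negative controls per plate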
MrgX1 antag: human MrgX1 receptor antagonism, primary screen | MRGX1-HEK293 calcium flux, Fluo-4, BAM8-22 antagonism; stronger effect = lower value | B-score at 10 µM | hit rate 1.3% among 310,000 | AID 588676;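 active means calcium-response B-score plate-corrected more than 3 library SD below zero, starting fluorescence within 5 deviations, no agonist response on first addition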;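 further: peak minus trough fluorescence over baseline after final BAM8-22 challenge near maximal dose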
RGS4 pot: RGS4 potentiation or activation. B-score at 10 µM. AID 463111. HEK293 M3R/inducible RGS4, carbachol calcium flux Fluo4; stronger effect = lower value. hit rate 0.92% among 310,000;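 active means B-score of the integrated calcium signal more than 4 SD below the library mean, with starting fluorescence not abnormally high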;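 further: negative B-score means reduced calcium response which marks RGS4 activation or potentiation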
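Assay system: Inducible-RGS4 HEK293 cells carrying M3 receptor | Schedule: Compound preincubation 20 min at room temperature before agonist | Signal: Kinetic calcium fluorescence imaging with Fluo4-AM dye, 2 µM | Read-out basis: B score from integrated fluorescence ratio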
RGS4 block: inhibitors of human RGS4; P49798; HEK293 M3R/RGS4 inducible, Fluo-4 calcium flux; stronger effect = higher value; triggered by carbachol at its EC20; B-score at 10 µM; hit rate 0.45% among 310,000; AID 463165;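 active means B-score, a plate-corrected calcium signal, over three deviations above library mean, with baseline fluorescence within five deviations of library mean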;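 further: RGS4 expression induced by doxycycline in cells with stable M3 receptor; B-score is computed from the integrated fluorescence ratio over baseline after carbachol; higher B-score means a larger calcium signal and so more RGS4 inhibition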
Target sequence (P49798 whole entry, looked up): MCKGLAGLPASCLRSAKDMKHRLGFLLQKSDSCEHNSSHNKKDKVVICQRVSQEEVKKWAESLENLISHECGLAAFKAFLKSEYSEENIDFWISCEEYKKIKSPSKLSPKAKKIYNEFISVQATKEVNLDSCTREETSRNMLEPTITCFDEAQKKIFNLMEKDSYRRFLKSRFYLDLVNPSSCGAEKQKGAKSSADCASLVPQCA
Starred values were filed as active, the others as inactive; i = inactive; . = not tested or not shown; ! = a repeat was not active.

SMILES	MrgX1 allo act	MrgX1 agonist	MrgX1 antag	RGS4 pot	RGS4 block
O=C1OCCN/C1=C\C(=O)c1ccc(Cl)cc1	i	i	i	i	i
Cc1cc(C(=O)CSc2nnc(-c3ccccc3F)o2)c(C)n1Cc1cccs1	i	i	-6*	i	i
CCCn1c(C(C)Nc2nc(-c3ccc(C)cc3)cs2)nc2ccccc21 (configuration not stated)	i	i	i	i	i
CC(C)c1cccc(C(C)C)c1NC(=O)COC(=O)c1ccc(OCC(=O)Nc2cccc(C(F)(F)F)c2)cc1	i	i	i	i	i
O=C(c1cc(-c2ccccc2)nc2ccccc12)N1CCOCC1	i	i	i	i	i
Cc1cc2c(=O)oc(-c3ccc(F)cc3)nc2s1	i	i	-23*	i	i
Cc1nc(C2CCC3C4CCC5=CC(=O)CC[C@]5(C)C4CC[C@]23C)cs1 (some centres not stated)	i	i	i	-10*	i
CCN(CC)C(=O)c1sc2nc(-c3cccs3)cc(-c3cccs3)c2c1N	i	i	-7.2*	i	i
CCCCNc1cc(F)nc(N)n1	i	i	i	i	i
O=C(CN1C(=O)CCSc2ccc(S(=O)(=O)N3CCCC3)cc21)Nc1ccccc1Cl	i	i	i	i	i
O=C(CCN1C(=O)S/C(=C\c2ccccc2)C1=O)N1CCOCC1	i	i	i	i	i
COc1ccc(NC(=S)N2CCCC(c3nc4ccc(C)cc4[nH]3)C2)c(OC)c1 (configuration not stated)	i	i	i	i	i
CCCCOc1ccc(C2=CSC3=NCCN23)cc1[N+](=O)[O-]	i	i	i	-7.4*	i
CC1=NNC(=O)/C1=C\c1cn(-c2ccccc2)nc1-c1ccc(Cl)cc1	i	i	i	i	i
CS(=O)(=O)Nc1cccc(C2=NN(S(C)(=O)=O)C(c3ccc4c(c3)OCO4)C2)c1 (configuration not stated)	i	i	-7.6*	i	i
COc1cccc(/C=N/n2c(-c3n[nH]c4c3CCC4)n[nH]c2=S)c1OC	i	i	i	-7.3*	i
Cc1ccccc1-c1cc(C(=O)Nc2sc(C)c(C)c2C(N)=O)c2ccccc2n1	i	i	i	i	6.2*
Cc1nc2ccccn2c1C(=O)N/N=C/c1ccc([N+](=O)[O-])o1	i	i	-6*	i	i
CCOc1cc(CNCCO)cc(Br)c1OCc1ccc(Cl)cc1	i	i	i	i	i
Cc1ccc(N(C(=O)c2cccs2)C2C=CS(=O)(=O)C2)cc1 (configuration not stated)	i	i	i	i	i
CC(/C=N/NC(=O)c1ccc2nc(C)[nH]c2c1)=C\c1ccccc1	6.7*	i	i	i	i
COc1cc(/C=C2\CCC/C(=C\c3ccc(O)c(OC)c3)C2=O)ccc1O	i	i	-5.7*	-9.9*	i
C#CCOCCOCCOCCNc1nc(N2CCN(C(=O)[C@H](CCCCN)n3cc(C(N)CO)nn3)CC2)nc(N2CCN(C(=O)[C@H](CCC(=O)O)n3cc(C(N)[C@H](C)CC)nn3)CC2)n1 (some centres not stated)	i	i	-4.5*	i	i
OCCCNCc1ccc(N(c2ccccc2)c2ccccc2)cc1	i	i	i	-7.3*	i
c1ccc(Sc2ccccc2CN2CCCC2)cc1	i	i	i	-7.4*	i
SMILES	MrgX1 allo act	MrgX1 agonist	MrgX1 antag	RGS4 pot	RGS4 block
CCN1CCN(c2nc(Nc3ccc(OC)cc3)nc(N)c2[N+](=O)[O-])CC1	i	i	i	i	i
CCCCCC/C=N/Nc1nnc(Cc2ccc(OC)c(OC)c2)c(=O)[nH]1	i	i	i	i	i
CC(=O)Oc1ccc(N2C(=O)C3C(C2=O)C(C(=O)c2ccc(Cl)cc2)N2CCCC32)cc1 (configuration not stated)	i	30*	i	i	i
CCN(CC)C(=O)CN(c1cc2c(cc1OC)oc1ccccc12)S(=O)(=O)c1ccccc1	i	i	-9.1*	.	.
COc1ccc(-c2nn(-c3ccccc3)cc2/C=N/NC(=O)c2cccc(S(=O)(=O)Nc3ccccc3Cl)c2)cc1	i	i	-5*	i	i
Cn1ccnc1SCc1ccc(Cl)cc1Cl	i	i	i	i	i
N#C/C(=C/c1ccc(N2CCCCCC2)o1)c1ccc(F)cc1	18*	i	i	i	i
COc1ccc(/C=N/NC(=O)c2cc3c(ccc4ccccc43)o2)c(OC)c1	.	.	.	-8*	i
Cc1ccc(O)c(C2=NNC(c3ccc(Cl)cc3)C2)c1 (configuration not stated)	i	i	i	i	i
CCOC(=O)c1cnc2ccc(C(=O)OC)cc2c1Nc1ccc(C(=O)O)cc1	i	i	i	i	i
CCc1ccc(-c2cc(C(=O)N3N=C(C(F)F)CC3(O)C(F)F)c3ccccc3n2)cc1 (configuration not stated)	i	i	i	-7.2*	i
CN(C)CCCOc1nn(Cc2ccccc2)c2ccccc12	i	i	i	i	i
O=C(NC(=S)NCCCN1CCOCC1)c1ccco1	i	i	i	i	i
CC1CN(C(=S)Nc2cccc([N+](=O)[O-])c2)CC(C)O1 (configuration not stated)	i	i	i	i	i
C#CCOCCOCCOCCNc1nc(N2CCN(C(=O)[C@H]([C@@H](C)CC)n3cc(CCC(=O)O)nn3)CC2)nc(N2CCN(C(=O)[C@H](C)n3cc(CCCN=C(N)N)nn3)CC2)n1	i	i	i	i	i
C=CCOc1cccc(C2/C(=C(/O)c3ccc(Cl)cc3)C(=O)C(=O)N2CCN2CCOCC2)c1 (configuration not stated)	i	i	-5*	i	i
c1cc2c3c(cccc3c1)C(N1CCOCC1)=N2	i	i	i	i	i
Cc1noc(C)c1COc1ccc(C(=O)Nc2cccnc2)cc1	.	.	.	-7.4*	i
C#CCOCCOCCOCCNc1nc(N2CCN(C(=O)CCCCCCCCCCNC(=O)[C@H](CO)n3cc(CCCCCN)nn3)CC2)nc(N2CCN(C(=O)CCCCCCCCCCNC(=O)[C@H](CCCN=C(N)N)n3cc(C[C@@H](C)CC)nn3)CC2)n1	i	70*	i	.	.
Cc1ccc(O)c(Sc2cc(C)ccc2O)c1	i	29*	i	i	i
CN(C)CCCN(C(=O)CCS(=O)(=O)c1ccccc1)c1nc2cc3c(cc2s1)OCO3	i	i	i	-8.2*	i
CC(C)(C)OC(=O)[C@H](Cc1ccccc1)NC(=O)c1nc[nH]c1C(=O)N1CCN(C(=O)OC(C)(C)C)CC1	i	i	i	i	i
O=C(O)CCNc1nc(C(F)(F)F)nc2ccccc12	i	i	i	i	i
